{"source": "ChEMBL document CHEMBL1671866", "about": "“Genotyping as a tool for antibiotic resistance surveillance of Neisseria gonorrhoeae in New Caledonia: evidence of a novel genotype associated with reduced penicillin susceptibility” (2008)", "type_in_all_cases": "functional", "key": {"[1]": {"test_system": "Neisseria gonorrhoeae", "assay": "Antibacterial activity against Neisseria gonorrhoeae harboring porB1b and DA G101D mutant genes by disk agar diffusion method", "in_short": "(§1)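 Clinical N. gonorrhoeae isolates from sexually transmitted infections in New Caledonia, collected over about 3 years. Susceptibility to conventional antibiotics was tested by disk agar diffusion, and beta-lactamase production by nitrocefin discs. Archival chromosomally mediated resistant isolates and WHO reference strains (WHO-C, -G, -L, -M, -O, -P; 07QA-01 to -06) served as controls.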"}, "[2]": {"test_system": "Neisseria gonorrhoeae", "assay": "Antibacterial activity against Neisseria gonorrhoeae assessed as susceptible isolates by disk agar diffusion method", "in_short": "(§2)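 Clinical isolates were collected from sexually transmitted infections in New Caledonia over nearly 3 years. They were tested in vitro against conventional antibiotics by disk agar diffusion. Archival chromosomally mediated resistant isolates and 12 reference strains served as controls: WHO-C, -G, -L, -M, -O, -P and 07QA-01 to 07QA-06.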"}, "[3]": {"test_system": "Neisseria gonorrhoeae", "assay": "Antibacterial activity against Neisseria gonorrhoeae harboring wild-type GA and Asp-345a insertion in penA genes by Etest method", "in_short": "(§3)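 Penicillin G MIC (µg/ml) by E-test gradient strip on chocolate agar plus PolyVitex, read where the inhibition zone meets the strip. Test organisms were clinical gonococcal isolates from New Caledonia, grouped by genotype. Archival chromosomally mediated resistant isolates and 12 WHO reference strains served as controls.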"}, "[4]": {"test_system": "Neisseria gonorrhoeae", "assay": "Antibacterial activity against Neisseria gonorrhoeae assessed as intermediate-resistant isolates by disk agar diffusion method", "in_short": "as §1"}, "[5]": {"test_system": "Neisseria gonorrhoeae", "assay": "Antibacterial activity against Neisseria gonorrhoeae harboring porB1a gene by disk agar diffusion method", "in_short": "as §1"}, "[6]": {"test_system": "Neisseria gonorrhoeae", "assay": "Antibacterial activity against Neisseria gonorrhoeae harboring wild-type penA and DA G101D mutant genes by Etest method", "in_short": "as §3"}, "[7]": {"test_system": "Neisseria gonorrhoeae", "assay": "Antibacterial activity against Neisseria gonorrhoeae harboring ponA L421P mutant gene by disk agar diffusion method", "in_short": "as §1"}, "[8]": {"test_system": "Neisseria gonorrhoeae", "assay": "Antibacterial activity against Neisseria gonorrhoeae harboring wild-type ponA gene by disk agar diffusion method", "in_short": "as §1"}, "[9]": {"test_system": "Neisseria gonorrhoeae", "assay": "Antibacterial activity against Neisseria gonorrhoeae harboring GS gene by disk agar diffusion method", "in_short": "as §1"}, "[10]": {"test_system": "Neisseria gonorrhoeae", "assay": "Antibacterial activity against Neisseria gonorrhoeae harboring wild-type penA and GS A102S mutant genes by Etest method", "in_short": "as §3"}, "[11]": {"test_system": "Neisseria gonorrhoeae", "assay": "Antibacterial activity against Neisseria gonorrhoeae harboring Asp-345a insertion in penA and porB1a genes by Etest method", "in_short": "as §3"}, "[12]": {"test_system": "Neisseria gonorrhoeae", "assay": "Antibacterial activity against Neisseria gonorrhoeae harboring GS A102S mutant gene by disk agar diffusion method", "in_short": "as §1"}, "[13]": {"test_system": "Neisseria gonorrhoeae", "assay": "Antibacterial activity against Neisseria gonorrhoeae by disk agar diffusion method", "in_short": "as §2"}, "[14]": {"test_system": "Neisseria gonorrhoeae", "assay": "Antibacterial activity against Neisseria gonorrhoeae harboring KD gene by disk agar diffusion method", "in_short": "as §1"}, "[15]": {"test_system": "Neisseria gonorrhoeae", "assay": "Antibacterial activity against Neisseria gonorrhoeae harboring wild-type GA gene by disk agar diffusion method", "in_short": "as §1"}, "[16]": {"test_system": "Neisseria gonorrhoeae", "assay": "Antibacterial activity against Neisseria gonorrhoeae harboring wild-type penA and porB1a genes by Etest method", "in_short": "as §3"}, "[17]": {"test_system": "Neisseria gonorrhoeae", "assay": "Antibacterial activity against Neisseria gonorrhoeae harboring wild-type GA and wild-type penA genes by Etest method", "in_short": "as §3"}, "[18]": {"test_system": "Neisseria gonorrhoeae", "assay": "Antibacterial activity against Neisseria gonorrhoeae harboring Asp-345a insertion in penA and DA G101D mutant genes by Etest method", "in_short": "as §3"}}}
{"smiles": "CC1(C)S[C@@H]2[C@H](NC(=O)Cc3ccccc3)C(=O)N2[C@H]1C(=O)O", "note": "[PENICILLIN G]", "values": [{"measurement": "MIC", "setting": "[1]", "result": 0.016, "unit": "µg/mL"}, {"measurement": "Activity", "setting": "[2]", "result": 60.1, "unit": "%"}, {"measurement": "MIC", "setting": "[3]", "result": 0.081, "unit": "µg/mL"}, {"measurement": "Activity", "setting": "[4]", "result": 39.9, "unit": "%"}, {"measurement": "MIC", "setting": "[5]", "result": 0.031, "unit": "µg/mL"}, {"measurement": "MIC", "setting": "[6]", "result": 0.016, "unit": "µg/mL"}, {"measurement": "MIC", "setting": "[7]", "result": 0.059, "unit": "µg/mL"}, {"measurement": "MIC", "setting": "[8]", "result": 0.067, "unit": "µg/mL"}, {"measurement": "MIC", "setting": "[9]", "result": 0.63, "unit": "µg/mL"}, {"measurement": "MIC", "setting": "[10]", "result": 0.156, "unit": "µg/mL"}, {"measurement": "MIC", "setting": "[11]", "result": 0.07, "unit": "µg/mL"}, {"measurement": "MIC", "setting": "[12]", "result": 0.155, "unit": "µg/mL"}, {"measurement": "MIC", "setting": "[13]", "result": 0.064, "unit": "µg/mL"}, {"measurement": "MIC", "setting": "[14]", "result": 1, "unit": "µg/mL"}, {"measurement": "MIC", "setting": "[15]", "result": 0.037, "unit": "µg/mL"}, {"measurement": "MIC", "setting": "[16]", "result": 0.011, "unit": "µg/mL"}, {"measurement": "MIC", "setting": "[17]", "result": 0.017, "unit": "µg/mL"}, {"measurement": "MIC", "setting": "[18]", "result": 0.133, "unit": "µg/mL"}]}
